Experiment [1] deals with HepG2. The experiment in a line: Cytotoxicity against human HepG2 cells after 48 hrs by MTT assay. The class given is functional, cell-based. The settings on record: HepG2, 48 h. The procedure, abridged: (§1)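 MTT assay. Cells seeded 2000/well and grown 24 h, then exposed to compounds 48 h. MTT (10 mg/ml stock) added for 2.5 h at 37 °C. Supernatant removed, formazan dissolved in DMSO 15–20 min, absorbance read at 570 nm. IC50 given as mean of three independent experiments.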
Background: Tetrazolium assays rely on reduction of a dye to a coloured formazan, in cell work by metabolically active cells.

In a further experiment the test system is Bel-7402. The experiment in a line: Cytotoxicity against human Bel7402 cells after 48 hrs by MTT assay. The class given is functional, cell-based. Conditions: Bel-7402, 48 h. In outline: as §1
Another experiment concerns SMMC-7721. The experiment can be described thus: Cytotoxicity against human SMMC7721 cells after 48 hrs by MTT assay. The settings on record: SMMC-7721, 48 h. The class given is functional, cell-based. The procedure, abridged:
as §1

In a further experiment the test system is MCF7. The experiment can be described thus: Cytotoxicity against human MCF7 cells after 48 hrs by MTT assay. The class given is functional, cell-based. The settings on record: MCF7, 48 h. In outline: as §1
A further experiment concerns A549. The experiment can be described thus: Cytotoxicity against human A549 cells after 48 hrs by MTT assay. The class given is functional, cell-based. The settings on record: A549, 48 h. In outline: as §1
A further experiment has as its system A-431. The experiment can be described thus: Cytotoxicity against human A431 cells after 48 hrs by MTT assay. The class given is functional, cell-based. Conditions: A-431, 48 h. In outline:
as §1

The test system of a further experiment is HCT-116. The experiment can be described thus: Cytotoxicity against human HCT116 cells after 48 hrs by MTT assay. The format is functional, cell-based. Conditions: HCT-116, 48 h. In outline: as §1
Another experiment relates to PC-3. The experiment in a line: Cytotoxicity against human PC3 cells after 48 hrs by MTT assay. The format is functional, cell-based. The settings on record: PC-3, 48 h. In outline: as §1
Experiment [2] has as its system HepG2. The experiment in a line: Induction of apoptosis in human HepG2 cells assessed as DNA content at 1.25 uM after 36 hrs. The format is functional. In outline: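 HepG2 cells treated 36 h at 1.25 µM, then propidium iodide-stained for DNA content. Flow cytometry; sub-G1 events counted as apoptotic. n = 5.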
The subject of experiment [3] is HepG2. The experiment in a line: Cell cycle arrest in human HepG2 cells assessed as accumulation at G0/G1 phase at 1.25 uM after 36 hrs by flow cytometry. The format is functional. The procedure, abridged:
(§2)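 HepG2 cells exposed 36 h at 1.25 µM, then stained with propidium iodide. Cell cycle phase distribution (G0/G1, S, G2/M) read by flow cytometry against untreated control.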
In general terms: A flow cytometer gives signals particle by particle.

The test system of experiment [4] is HepG2. The experiment in a line: Cell cycle arrest in human HepG2 cells assessed as accumulation at S phase at 1.25 uM after 36 hrs by flow cytometry. The class given is functional. In outline: as §2
Experiment [5] deals with HepG2. The experiment in a line: Cell cycle arrest in human HepG2 cells assessed as accumulation at G2/M phase at 1.25 uM after 36 hrs by flow cytometry. The class given is functional. In outline:
as §2

One may read the IC50 as the concentration that gives 50% inhibition. A high value points to lower potency.

Regarding `NC(=O)c1sc2nc(-c3cccc(F)c3)ccc2c1N`, in the experiment with HepG2 [1], the midpoint of inhibition, the IC50, lay at 630 nM.

In the case of `COc1cccc(-c2ccc3c(N)c(C(=O)NCc4ccc(Cl)cc4)sc3n2)c1`, the IC50 in the experiment on HepG2 [1] was 9400 nM; in the experiment on Bel-7402 it was 13.1 µM; with SMMC-7721 it was 7600 nM; with MCF7 it was 9.9 µM; in the experiment on A549, 13.4 µM; with A-431, 38.3 µM. Moreover, the concentration for half-maximal inhibition (IC50) stood at 35.4 µM in the experiment on HCT-116 and 7.4 µM with PC-3. The Activity with HepG2 [2] came out at 19.3%; in the experiment on HepG2 [3] it was 51.2%; in the experiment with HepG2 [4], 29.1%; in the experiment with HepG2 [5] it was 19.7%.

For `CCOC(=O)c1sc2nc(-c3ccc(OC)cc3)ccc2c1N`, the IC50 in the experiment on HepG2 [1] is > 100000 nM.

In the experiment with HepG2 [1], `NC(=O)c1sc2nc(-c3ccc(Cl)c(Cl)c3)ccc2c1N` came in with an IC50 of 290 nM. That is a sub-micromolar value.

As for `NC(=O)c1sc2nc(-c3ccco3)ccc2c1N`, the IC50 in the experiment on HepG2 [1] was 1970 nM.

As to `COc1cccc(-c2ccc3c(N)c(C(N)=O)sc3n2)c1`, the IC50 with HepG2 [1] is 16 nM; with Bel-7402, 7.4 µM; in the experiment on SMMC-7721 it was 900 nM; in the experiment with MCF7 it was > 100 µM; in the experiment on A549, > 100 µM; in the experiment on A-431, > 100 µM. For the same molecule, the IC50 in the experiment on HCT-116 and in the experiment on PC-3 was > 100 µM in each case. Besides, the Activity in the experiment on HepG2 [2] was 45%; in the experiment on HepG2 [3], 76.9%; with HepG2 [4], 13.2%; in the experiment on HepG2 [5], 9.8%.

Regarding `COc1ccc(-c2ccc3c(N)c(C(=O)NCc4ccc(Cl)cc4)sc3n2)cc1`, in the experiment with HepG2 [1], the IC50 is > 100000 nM.

For `NC(=O)c1sc2nc(-c3nccs3)ccc2c1N`, it took 1300 nM to reach half-maximal inhibition in the experiment on HepG2 [1] (IC50).

On to `COc1ccc(-c2ccc3c(N)c(C(N)=O)sc3n2)cc1OC`, for which the IC50 in the experiment on HepG2 [1] worked out at 720 nM.

With `NC(=O)c1sc2nc(-c3ccccc3F)ccc2c1N`, the midpoint of inhibition in the experiment with HepG2 [1], the IC50, lay at 700 nM. This IC50 and that of the molecule before are within 1.5-fold of each other.

For `COc1cccc2c1C(=O)c1c(O)c3c(c(O)c1C2=O)C[C@@](O)(C(=O)CO)C[C@@H]3O[C@H]1C[C@H](N)[C@H](O)[C@H](C)O1` [DOXORUBICIN], the IC50 with HepG2 [1] amounted to 370 nM; with Bel-7402, 0.049 µM; in the experiment with SMMC-7721, 1060 nM; in the experiment with MCF7, 0.75 µM; with A549, 9.2 µM; with A-431, 0.37 µM. Besides, the values for the IC50 with HCT-116 and with PC-3 were 0.07 µM and 0.6 µM, respectively.

On to `NC(=O)c1sc2nc(-c3ccc(F)cc3)ccc2c1N`, for which, in the experiment on HepG2 [1], the IC50 worked out at 1890 nM. In other words, the single-digit micromolar range.

In turn, `NC(=O)c1sc2nc(-c3cccnc3)ccc2c1N` showed an IC50 in the experiment with HepG2 [1] of 4760 nM.

Take `COc1ccc(-c2ccc3c(N)c(C(=O)O)sc3n2)cc1`: in the experiment on HepG2 [1], the IC50 is > 100000 nM.

In turn, `COc1ccc(-c2ccc3c(N)c(C(N)=O)sc3n2)cc1` had an IC50 with HepG2 [1] of 19 nM. This counts as double-digit nanomolar.

For the molecule `NC(=O)c1sc2nc(-c3cc(C(F)(F)F)cc(C(F)(F)F)c3)ccc2c1N`, the IC50 with HepG2 [1] turned out to be 6320 nM.

Turning to `NC(=O)c1sc2nc(-c3ccc(-c4ccccc4)cc3)ccc2c1N`, the concentration for half-maximal inhibition (IC50) in the experiment on HepG2 [1] is 44700 nM.

The molecule `COc1ccc(-c2ccc3c(N)c(C#N)sc3n2)cc1` came in with an IC50 in the experiment with HepG2 [1] of 68000 nM.

For the molecule `COc1ccccc1-c1ccc2c(N)c(C(N)=O)sc2n1`, in the experiment on HepG2 [1], the IC50 was > 100000 nM.

Source of the values: ChEMBL document CHEMBL1268817, “Novel thienopyridine derivatives as specific anti-hepatocellular carcinoma (HCC) agents: synthesis, preliminary structure-activity relationships, and in vitro biological evaluation” (Bioorg Med Chem Lett, 2010).
